CSC inhib = blocks cancer stem cells; AID 2717; cancer stem cell-like cells viability, luminescence; inhibition, % at 7.5 µM; 300,000 compounds, 1.1% hits; in the data active = inhibition above about 75%; inconclusive = no clear call, values can overlap the other calls; tested in HMLE shEcad cells
HIF act = HIF pathway transcriptional activation; U2OS HRE-luciferase reporter, luminescence; normalized: DMSO 0%, desferrioxamine 100%; activation, % at 7.5 µM (by protocol); 300,000 compounds, 0.32% hits; AID 1910;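 active = mean activation of at least 10% of the iron chelator positive control signal, with at least half of replicates also reaching 10%; inconclusive = mean and replicate majority disagree about reaching 10%; inactive = mean and most replicates under 10%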
Beta cell apopt = blocks beta cell apoptosis; INS-1E cytokine-induced death, ATP luminescence, 48 h; percent of positive-control rescue, neutral wells zero; protection from apoptosis, % (test concentration not listed); 300,000 compounds, 0.8% hits; AID 435005;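 active = Every replicate reaches about 75%, or at least half do and their mean reaches it too, limit read from the data; inconclusive = At least half of replicates reach the limit but their mean does not; inactive = Under half of replicates reach the limit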;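 also: 0% = cytokine-treated negative control wells and 100% = positive control rescue; higher means more ATP so stronger rescue from cytokine killing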
PolyA inhibitor = blocks polyadenylation in yeast reporter cells; activity score, % at 12 µM; AID 1875; S. cerevisiae SKY197-pL101 polyadenylation reporter, beta-gal luminescence; efflux-impaired pdr1/pdr3 knockout yeast; score 100 = 6 SD above DMSO; 300,000 compounds, 0.02% hits;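 active = lowest replicate activity score at least 50, where 100 means six control SD above control mean; inconclusive = lowest score under 50 but half or more replicates reach 50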;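 also: yeast exposed to compound for 9 h at 30 °C; higher score means more reporter readthrough which indicates perturbed polyadenylation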
T cruzi inh = blocks replication of Trypanosoma cruzi; T. cruzi beta-gal in NIH3T3, luminescence, 90 h; inhibition, % (no concentration beside the values); 300,000 compounds, 1.4% hits; AID 1885;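 active = mean inhibition across valid replicates above about 55%, limit read from the data; inconclusive = mean below that limit but half or more replicates reach it; inactive = mean below it, under half of replicates reach it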;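 also: signal also drops with host cell toxicity which is not excluded here; 0% = plate median of DMSO wells and 100% = zero luminescence signal; higher percent means less beta-gal luminescence so fewer parasites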
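System: mouse NIH/3T3 fibroblasts infected with β-gal-expressing T. cruzi Tulahuen C4 / Input: NIH/3T3 cells, 5,000 per well / Buffer or medium: Low-serum DMEM with 2% FBS / Probe or stimulus: 5000 reporter trypomastigotes per well / Schedule: ≥90 h infection period, 3 h prior cell attachment / Measured by: GalScreen luminescence, 60 min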
Calb FLC = C. albicans growth modulation with fluconazole. C. albicans CaCi-2 (fluconazole-resistant clinical isolate) + fluconazole, Alamar Blue growth, 48 h. growth inhibition, % (no concentration beside the values). 300,000 compounds, 0.57% hits;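 active = growth inhibition above about 58% in most replicates, limit read from the data, passing the limit was not always enough; inconclusive = exactly half the replicates above a set limit; inactive = most replicates below a set limit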;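 also: all wells also contain fluconazole at 8 µg/ml as a sub-toxic cotreatment; 0% = median of DMSO wells and 100% = median of geldanamycin control wells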
Active calls of the source: *; u = inconclusive; x = no result shown. An excerpt weighted towards active compounds, which were near 3.1% of everything screened.

SMILES	CSC inhib	HIF act	Beta cell apopt	PolyA inhibitor	T cruzi inh	Calb FLC
O=C1N[C@@H](Cc2ccccc2)C(=O)N2[C@@H]3N(S(=O)(=O)c4ccccc4)c4ccccc4[C@]3(Br)C[C@@H]12	-21	0	x	7	11	-2
COc1ccc(CCNC(=O)[C@H](C)N2C(=O)N3CCc4c([nH]c5ccccc45)[C@@]3(C)C2=O)cc1	0	0	-3	-12	62*	-1
Cc1ccc(OC/C(=N\O)C(C)(C)C)c([N+](=O)[O-])c1	15	1	0	-18	9	-1
CCOc1ccc(S(=O)(=O)NCc2ccncc2)cc1	22	0	116*	12	-65	11
Cn1c(/C=C/c2ccccc2)nc2ccccc2c1=O	10	-9	9	-12	-16	2
COc1cccc(/C=C/c2ccncc2)c1OC	-4	0	-4	-8	49	1
CC1(C)Cc2c(C#N)c(NCC3CCCO3)nc(-c3ccco3)c2CO1 (stereo unspecified)	x	0	-7	-7	-1	10
O=C(c1ccc(Cl)cc1)N1CCN(c2ccnc3cc(Cl)ccc23)CC1	x	-1	x	5	69*	99*
COc1ccc(-c2cc(C(=O)N/N=C(\C)c3cccnc3)c3ccccc3n2)c(OC)c1	1	1	5	-11	16	-10
COc1ccc(-c2cn(-c3ccc(C)cc3C)c(=O)[nH]2)cc1OC	-4	0	4	-14	-10	0
Fc1cccc(Cc2noc(CN3CCC(c4ccncc4)CC3)n2)c1	50	0	13	-12	66*	-22
Cc1ccc(NC(=O)C2=C(c3ccccc3)S(=O)(=O)CCS2(=O)=O)cc1	79*	0	u	-5	58*	17
Cc1cc(C)c2sc(N(CCN(C)C)C(=O)CCS(=O)(=O)c3ccccc3)nc2c1	4	0	-5	4	30	0
O=C(c1cccc(Br)c1)c1coc2ccc(O)cc12	91*	x	3	x	x	x
CC(C)N(C(=O)COC(=O)[C@H](C)NC(N)=O)c1ccccc1	x	0	x	1	-23	-8
COC(=O)Cc1ccc(NC(=S)N2CCN(CCO)CC2)cc1	-17	0	-11	-11	13	-23
Cc1ccccc1C(=O)NCC(=O)OCCOc1ccc(C(C)C)c(C)c1	32	0	-5	-1	-16	2
CC(C)C(=O)NC(=S)Nc1ccccc1N1CCN(C(=O)c2ccc(Cl)cc2)CC1	17	0	27	1	64*	6
COc1ccccc1NC(=O)C[n+]1ccccc1C	-5	0	-2	-21	9	6
C=CCOc1ccc(CNn2c(C)n[nH]c2=S)cc1OC	-10	0	2	-13	-7	-6
O=C(NNC(=O)c1ccccc1-n1cccc1)c1cncc(Br)c1	-1	x	0	x	x	x
CCCCCCSc1cccc(-c2nc3ccc(Cl)cn3c2NCc2ccccc2)c1	76*	2	7	14	38	-1
CC(=O)c1nn(-c2cccc(Br)c2)cc1C(=O)c1ccc(C)cc1	0	0	1	-18	8	95*
CCOC(=O)N1CCN(Cc2ccc(O)c3ncccc23)CC1	46	0	-1	-17	34	82*
CSc1ncccc1C(=O)N1CCN(S(=O)(=O)c2cc(C)ccc2C)CC1	0	-1	-5	5	16	5
SMILES	CSC inhib	HIF act	Beta cell apopt	PolyA inhibitor	T cruzi inh	Calb FLC
O=C1/C(=C/c2cccs2)SC(=S)N1c1cccc(O)c1	6	1	-1	0	1	30
OCc1ccc(O)c2ncccc12	-3	2	107*	-7	48	107*
CC(C)COc1ccc(CNC(=S)Nc2ccccc2)cc1Cl	26	-2	9	-45	9	-20
Cc1ccc(C(=O)NC(=S)Nc2ccc(CN3CCCCC3)cc2)c(C)c1	53	0	1	-10	60*	6
Cc1cc[n+](C2=C([O-])c3ccccc3C(=O)/C2=N\S(=O)(=O)c2cccs2)cc1C	-12	-2	-6	-7	57*	55
CCOC(=O)c1c(C)oc2c(F)c(F)c(F)c(F)c2c1=O	90*	0	x	-21	-17	36
CCOC(=O)c1cnc(-n2cc(C)cn2)nc1Nc1ccccc1OCC	11	0	15	-21	31	99*
Cc1ccc(/C=C2\SC(N3CCN(C(c4ccccc4)c4ccccc4)CC3)=NC2=O)o1	47	0	2	-4	3	48
CCn1c2ccccc2c2cc(NC(=O)C(C)Oc3ccccc3)ccc21 (stereo unspecified)	41	0	3	9	40	-15
Cc1c(C)n(CCCN(C)C)c2ncnc(NC3CCCCC3)c12	31	1	-4	-12	56*	0
O=C(NCc1cccc(C(F)(F)F)c1)c1ccc(=O)[nH]c1	-27	1	0	9	-2	0
CN1Cc2c(N3CCOCC3)nc(SCc3ccccc3)c(C#N)c2CC1(C)C	x	1	-10	13	58*	13
O=C(/C=C/c1ccc(F)cc1)N1CCN(c2ccccn2)CC1	-4	0	0	-11	-14	87*
O=C(OCC(=O)N1CCCCCC1)c1cccc(Cl)c1	-7	x	-4	x	x	x
Cc1cccc(/C=N/NC(=O)c2cc(Br)ccc2O)n1	4	-21	11	1	-8	-8
O=C(N/N=C/c1cn(-c2ccccc2)nc1-c1ccccc1)c1ccco1	2	1	2	8	17	12
COc1cc([N+](=O)[O-])cc(/C=N/NC(=O)c2ccc(NC(=O)c3ccc(C)cc3)cc2)c1O	x	1	x	3	8	102*
O=C(Cn1ncc(Cl)c(Cl)c1=O)c1ccc2c(c1)OCCO2	112*	x	113*	x	x	x
Cc1cc(C)c2sc(NNC(=O)c3ccc(S(=O)(=O)N4CCc5ccccc5C4)cc3)nc2c1	103*	159*	101*	6	59*	8
O=C(CN(Cc1ccc(Cl)cc1)C(=O)CNS(=O)(=O)c1ccc(F)cc1)NCC1CCCO1 (stereo unspecified)	3	0	3	6	5	-4
O=C(Cn1cnc2ccccc2c1=O)c1ccc(Cl)cc1	x	1	x	4	2	10
CN(CCOc1ccccc1)CC(O)COCc1ccccc1F (stereo unspecified)	-3	0	7	-2	55*	-21

Bioassay records (PubChem)
